Experimental data: ChEMBL document CHEMBL3232844, “Synthesis and structure activity relationships of schweinfurthin indoles” (2014)

What was measured:
Type in all cases: functional
NCI-H460 = assay: Cytotoxicity against human NCI-H460 cells
In short: (§1)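 Tested in a 60-cell-line human tumor panel screen; the read-out is growth inhibition, reported as GI50 for each cell line.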

M14 = assay: Cytotoxicity against human M14 cells; in short: as §1
[1] = Cytotoxicity against human UO31 cells
In short: (§2)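 Cell line run as part of the 60-cell-line screening panel; growth inhibition was reported as a GI50 for each line.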

NCI-H23 = assay: Cytotoxicity against human NCI-H23 cells; in short: as §1
HCT-116 = assay: Cytotoxicity against human HCT116 cells; in short: as §1
HOP-62 = assay: Cytotoxicity against human HOP62 cells; in short: as §1
[2] = Cytotoxicity against human HCT15 cells; in short: as §1
MDA-MB-468 = assay: Cytotoxicity against human MDA-MB-468 cells; in short: as §1
SF-539 = assay: Cytotoxicity against human SF539 cells; in short: as §1
T47D = assay: Cytotoxicity against human T47D cells; in short: as §2
MCF7 = assay: Cytotoxicity against human MCF7 cells; in short: as §1
KM12 = assay: Cytotoxicity against human KM12 cells; in short: as §1
IGROV-1 = assay: Cytotoxicity against human IGROV1 cells; in short: as §1
NCI-H226 = assay: Cytotoxicity against human NCI-H226 cells; in short: as §1
NCI-H322M = assay: Cytotoxicity against human NCI-H322M cells; in short: as §1
LOX IMVI = assay: Cytotoxicity against human LOXIMVI cells; in short: as §1
HCC 2998 = assay: Cytotoxicity against human HCC2998 cells; in short: as §1
SK-MEL-5 = assay: Cytotoxicity against human SK-MEL-5 cells; in short: as §1
[3] = Cytotoxicity against human NCI-ADR-RES cells; in short: as §1
[4] = Cytotoxicity against human OVCAR5 cells; in short: as §1
[5] = Cytotoxicity against human UACC62 cells; in short: as §2
CAKI-1 = assay: Cytotoxicity against human Caki1 cells; in short: as §1
COLO 205 = assay: Cytotoxicity against human COLO205 cells; in short: as §1
ACHN = assay: Cytotoxicity against human ACHN cells; in short: as §1
PC-3 = assay: Cytotoxicity against human PC3 cells; in short: as §1
SK-MEL-2 = assay: Cytotoxicity against human SK-MEL-2 cells; in short: as §1
CCRF-CEM = assay: Cytotoxicity against human CCRF-CEM cells
BT-549 = assay: Cytotoxicity against human BT549 cells; in short: as §1
SNB-75 = assay: Cytotoxicity against human SNB75 cells; in short: as §2
SK-OV-3 = assay: Cytotoxicity against human SKOV3 cells; in short: as §1
[6] = Cytotoxicity against human OVCAR4 cells; in short: as §1
A549 = assay: Cytotoxicity against human A549 cells; in short: as §1
MOLT-4 = assay: Cytotoxicity against human MOLT4 cells; in short: as §1
SF-268 = assay: Cytotoxicity against human SF268 cells; in short: as §1
MDA-MB-231 = assay: Cytotoxicity against human MDA-MB-231 cells; in short: as §1
MDA-MB-435 = assay: Cytotoxicity against human MDA-MB-435 cells; in short: as §1
[7] = Cytotoxicity against human OVCAR8 cells; in short: as §1
A498 = assay: Cytotoxicity against human A498 cells; in short: as §1
DU-145 = assay: Cytotoxicity against human DU145 cells; in short: as §1
786-0 = assay: Cytotoxicity against human 786-0 cells; in short: as §1
HL-60(TB) = assay: Cytotoxicity against human HL-60(TB) cells
In short: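 Tested within the NCI 60-cell-line screen, with GI50 as the read-out. Values are the average of two independent experiments. The lowest concentration tested was 10 nM.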

K562 = assay: Cytotoxicity against human K562 cells; in short: as §1
SNB-19 = assay: Cytotoxicity against human SNB19 cells; in short: as §1
[8] = read-out: pLC50 (the source's name) (converted)

Compound: COc1cc(/C=C/c2cc(OC)c3c(C/C=C(\C)CCC=C(C)C)c[nH]c3c2)cc2c1O[C@]1(C)CC[C@@H](O)C(C)(C)[C@H]1C2
- GI50 (NCI-H460): 1.17 µM
- CC50 (NCI-H460; [8]): 43.7 µM
- TGI (NCI-H460; read-out: pTGI (converted)): 9.12 µM
- GI50 (M14): 1.17 µM
- CC50 (M14; [8]): 8.51 µM
- TGI (M14; read-out: pTGI (converted)): 3.16 µM
- GI50 ([1]; UO-31): 0.631 µM
- LC50 ([1]; UO-31): > 100 µM
- TGI ([1]; UO-31, read-out: pTGI (converted)): 14.1 µM
- GI50 (NCI-H23): 2.34 µM
- CC50 (NCI-H23; [8]): 66.1 µM
- TGI (NCI-H23; read-out: pTGI (converted)): 16.6 µM
- GI50 (HCT-116): 0.933 µM
- CC50 (HCT-116; [8]): 43.7 µM
- TGI (HCT-116; read-out: pTGI (converted)): 12.9 µM
- GI50 (HOP-62): 1.07 µM
- CC50 (HOP-62; [8]): 22.4 µM
- TGI (HOP-62; read-out: pTGI (converted)): 4.79 µM
- GI50 ([2]; HCT-15): 1.82 µM
- CC50 ([2]; HCT-15, read-out: pLC50 (the source's name) (converted)): 66.1 µM
- TGI ([2]; HCT-15, read-out: pTGI (converted)): 11.5 µM
- GI50 (MDA-MB-468): 1.32 µM
- LC50 (MDA-MB-468): 33.1 µM
- TGI (MDA-MB-468; read-out: pTGI (converted)): 8.51 µM
- GI50 (SF-539): 0.148 µM
- CC50 (SF-539; [8]): 5.37 µM
- TGI (SF-539; read-out: pTGI (converted)): 0.871 µM
- GI50 (T47D): 7.24 µM
- CC50 (T47D; [8]): > 100 µM
- TGI (T47D; read-out: pTGI (converted)): 34.7 µM
- GI50 (MCF7): 1.02 µM
- LC50 (MCF7): 12.6 µM
- TGI (MCF7; read-out: pTGI (converted)): 3.39 µM
- GI50 (KM12): 0.562 µM
- CC50 (KM12; [8]): 5.13 µM
- TGI (KM12; read-out: pTGI (converted)): 1.95 µM
- GI50 (IGROV-1): 3.8 µM
- CC50 (IGROV-1; [8]): 91.2 µM
- TGI (IGROV-1; read-out: pTGI (converted)): 24 µM
- GI50 (NCI-H226): 8.32 µM
- CC50 (NCI-H226; [8]): 61.7 µM
- TGI (NCI-H226; read-out: pTGI (converted)): 24.5 µM
- GI50 (NCI-H322M): 19.1 µM
- CC50 (NCI-H322M; [8]): > 100 µM
- TGI (NCI-H322M; read-out: pTGI (converted)): > 100 µM
- GI50 (LOX IMVI): 1 µM
- CC50 (LOX IMVI; [8]): 7.59 µM
- TGI (LOX IMVI; read-out: pTGI (converted)): 2.75 µM
- GI50 (HCC 2998): 11.5 µM
- CC50 (HCC 2998; [8]): 57.5 µM
- TGI (HCC 2998; read-out: pTGI (converted)): 25.7 µM
- GI50 (SK-MEL-5): 0.525 µM
- CC50 (SK-MEL-5; [8]): 4.37 µM
- TGI (SK-MEL-5; read-out: pTGI (converted)): 1.86 µM
- GI50 [3]: 14.8 µM
- CC50 [3, 8]: > 100 µM
- TGI ([3]; read-out: pTGI (converted)): > 100 µM
- GI50 ([4]; OVCAR-5): 1.02 µM
- CC50 ([4]; OVCAR-5, read-out: pLC50 (the source's name) (converted)): 49 µM
- TGI ([4]; OVCAR-5, read-out: pTGI (converted)): 14.5 µM
- GI50 ([5]; UACC-62): 0.309 µM
- CC50 ([5]; UACC-62, read-out: pLC50 (the source's name) (converted)): 7.76 µM
- TGI ([5]; UACC-62, read-out: pTGI (converted)): 1.48 µM
- GI50 (CAKI-1): 0.603 µM
- LC50 (CAKI-1): > 100 µM
- TGI (CAKI-1; read-out: pTGI (converted)): 3.89 µM
- GI50 (COLO 205): 1.02 µM
- CC50 (COLO 205; [8]): 6.03 µM
- TGI (COLO 205; read-out: pTGI (converted)): 2.45 µM
- GI50 (ACHN): 0.661 µM
- LC50 (concentration killing 50% of cells) (ACHN): 85.1 µM
- TGI (ACHN; read-out: pTGI (converted)): 16.2 µM
- GI50 (PC-3): 0.447 µM
- LC50 (PC-3): > 100 µM
- TGI (PC-3; read-out: pTGI (converted)): 17.8 µM
- GI50 (SK-MEL-2): 1 µM
- CC50 (SK-MEL-2; [8]): 63.1 µM
- TGI (SK-MEL-2; read-out: pTGI (converted)): 9.77 µM
- GI50 (CCRF-CEM): 0.295 µM
- CC50 (CCRF-CEM; [8]): > 100 µM
- GI50 (BT-549): 0.589 µM
- CC50 (BT-549; [8]): 64.6 µM
- TGI (BT-549; read-out: pTGI (converted)): 17.8 µM
- GI50 (SNB-75): 0.145 µM
- CC50 (SNB-75; [8]): 40.7 µM
- TGI (SNB-75; read-out: pTGI (converted)): 0.692 µM
- GI50 (SK-OV-3): 1.23 µM
- LC50 (SK-OV-3): > 100 µM
- TGI (SK-OV-3; read-out: pTGI (converted)): 13.8 µM
- GI50 ([6]; OVCAR-4): 2.57 µM
- CC50 ([6]; OVCAR-4, read-out: pLC50 (the source's name) (converted)): > 100 µM
- TGI ([6]; OVCAR-4, read-out: pTGI (converted)): 70.8 µM
- GI50 (A549): 1.66 µM
- CC50 (A549; [8]): > 100 µM
- TGI (A549; read-out: pTGI (converted)): 36.3 µM
- GI50 (MOLT-4): 0.251 µM
- CC50 (MOLT-4; [8]): > 100 µM
- TGI (MOLT-4; read-out: pTGI (converted)): 0.851 µM
- GI50 (SF-268): 1.41 µM
- CC50 (SF-268; [8]): 52.5 µM
- TGI (SF-268; read-out: pTGI (converted)): 15.8 µM
- GI50 (MDA-MB-231): 1.41 µM
- LC50 (MDA-MB-231): 66.1 µM
- TGI (MDA-MB-231; read-out: pTGI (converted)): 12.9 µM
- GI50 (MDA-MB-435): 1.62 µM
- CC50 (MDA-MB-435; [8]): > 100 µM
- TGI (MDA-MB-435; read-out: pTGI (converted)): 17.4 µM
- GI50 ([7]; OVCAR-8): 12.6 µM
- CC50 ([7]; OVCAR-8, read-out: pLC50 (the source's name) (converted)): > 100 µM
- TGI ([7]; OVCAR-8, read-out: pTGI (converted)): 36.3 µM
- GI50 (A498): 1.02 µM
- CC50 (A498; [8]): 16.6 µM
- TGI (A498; read-out: pTGI (converted)): 3.72 µM
- GI50 (DU-145): 3.8 µM
- LC50 (50% lethal concentration) (DU-145): 45.7 µM
- TGI (DU-145; read-out: pTGI (converted)): 19.1 µM
- GI50 (786-0): 0.195 µM
- LC50 (concentration killing 50% of cells) (786-0): 56.2 µM
- TGI (786-0; read-out: pTGI (converted)): 1.86 µM
- GI50 (HL-60(TB)): 0.363 µM
- CC50 (HL-60(TB); [8]): > 100 µM
- TGI (HL-60(TB); read-out: pTGI (converted)): 10.5 µM
- GI50 (K562): 0.427 µM
- CC50 (K562; [8]): > 100 µM
- TGI (K562; read-out: pTGI (converted)): 3.89 µM
- GI50 (SNB-19): 1.7 µM
- CC50 (SNB-19; [8]): 58.9 µM
- TGI (SNB-19; read-out: pTGI (converted)): 13.5 µM
